Runt-CBFb FRET: inhibitors of RUNX1 Runt–CBFb binding, primary screen, biochemical, FRET, Cerulean-Runt, Venus-CBFb, uHTS; Runt-related transcription factor 1 (Homo sapiens) + Core-binding factor subunit beta …; Cerulean-Runt/Venus-CBFb FRET ratio 530/480, 1 h; inhibition, % at 20 µM; hit rate 0.46% among 220,000;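 active = inhibition over about 50% at 20 µM in the single-dose screen, limit read from the data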;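 note: 0% = DMSO wells and 100% = excess unlabeled CBFb competitor control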
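test system = Cerulean-tagged RUNX1 Runt domain (FRET donor) fusion protein | reagent = Venus-CBFb binding partner, 100 nM | incubation = protein complex preformed 1 h, compound exposure 1 h, room temperature, dark | detection = FRET fluorescence | read-out basis = loss of energy transfer signal | controls = 5 µM unlabeled CBFb as full-inhibition high control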
14-3-3 Bad inh: inhibitors of 14-3-3 zeta/Bad binding, primary screen, biochemical, TR-FRET, bovine 14-3-3 zeta; TR-FRET 14-3-3zeta/Dy647-pBad peptide displacement, 1 h; AID 781, 2007; 14-3-3 protein zeta/delta (Bos taurus), P63103; hit rate 0.71% among 220,000; inhibition, % at 21.7 µM;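 active = inhibition above about 70%, limit read from the data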;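 note: 0% = full 14-3-3 plus peptide FRET controls and 100% = background without 14-3-3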
Target sequence (P63103 whole entry, looked up): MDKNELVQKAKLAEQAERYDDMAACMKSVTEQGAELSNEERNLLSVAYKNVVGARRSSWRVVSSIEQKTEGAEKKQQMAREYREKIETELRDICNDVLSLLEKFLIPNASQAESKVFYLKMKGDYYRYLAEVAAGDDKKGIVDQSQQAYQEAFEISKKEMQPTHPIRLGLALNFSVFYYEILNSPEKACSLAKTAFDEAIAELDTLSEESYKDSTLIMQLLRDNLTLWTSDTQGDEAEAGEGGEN
RanGTP-Impb inh: inhibitors of RanGTP-importin-beta interaction, primary screen, biochemical, FRET, CFP-Ran, YFP-importin-beta, homogeneous; Ran GTPase (GTP-bound) - importin-beta complex; cell-free CFP-Ran/YFP-importin-beta FRET ratio; inhibition, % (test concentration not listed); hit rate 1.1% among 300,000;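 active = more than half of the replicate wells show a fall in the fluorescence ratio signal beyond about 16%, limit read from the data, passing the limit was not always enough; inconclusive = exactly half of the replicate wells pass the set limit; inactive = fewer than half of replicates pass the limit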;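 note: 0% = DMSO wells and 100% = Ran loaded with GDP instead of GTP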
Tb hexokinase: Trypanosoma brucei hexokinase 1 inhibitors, primary screen, biochemical, G6PDH-coupled NADH absorbance, MLSCN library | recombinant TbHK1, G6PDH-coupled NADH A340 | inhibition, % at 10 µM | hit rate 0.11% among 220,000;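 active = inhibition of 50% or more in the single-dose primary screen; inactive = inhibition below 50%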
Hck Nef HTS: inhibitors of Nef-activated human Hck kinase, primary screen, biochemical, Z-Lyte FRET, 384-well, Hck-YEEI; Recombinant Hck-YEEI plus Nef, Z-Lyte FRET kinase assay; hit rate 0.68% among 220,000; inhibition, % at 20 µM;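 active = Hck-Nef kinase inhibition above about 50%, limit read from the data; inactive = inhibition below that limit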;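 note: 0% = DMSO with Hck plus Nef and 100% = Hck alone without Nef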
Runt-SMMHC FRET: inhibitors of RUNX1 Runt–CBFb-SMMHC binding, primary screen, biochemical, FRET, Cerulean-Runt, Venus-CBFb-SMMHC, uHTS; hit rate 0.74% among 220,000; Cerulean-Runt/Venus-CBFb-SMMHC FRET ratio 530/480, 1 h; Runt-related transcription factor 1 (Homo sapiens) + Core-binding factor subunit beta …; AID 1434, 2008; inhibition, % at 20 µM;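 active = mean inhibition across duplicate retests at 20 µM reaching about 50%, limit read from the data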;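 note: 0% = DMSO wells and 100% = wells with excess untagged CBFb-SMMHC; inhibitors lower the FRET ratio by blocking Runt binding to CBFb-SMMHC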
RUNX1 CBFb TR: inhibitors of RUNX1 Runt–CBFb binding, biochemical, TR-FRET | hit rate 20% among 480 | AID 1502, 2009 | shares compounds with Runt-CBFb FRET | inhibition, % at 20 µM | TR-FRET RUNX1 Runt domain-CBFb binding; in the data active = inhibition above about 40%
YIC counter: YIC intramolecular FRET probe signal interference, dose response, counter-screen for RanGTP-importin-beta inhibitor project, biochemical, fluorescence FRET | shares compounds with RanGTP-Impb inh | Purified YIC probe, intramolecular FRET ratio YFP/CFP | IC50, µM | hit rate 40% among 1,000 | AID 435026, 2010;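 active = fitted half-maximal inhibitory concentration no more than tenfold above the top dose tested; inconclusive = flat fit with 30 to 70% activity, or poor fit; inactive = half-maximal concentration beyond tenfold above the top dose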
The depositor's hits bear a star. Only some compounds are listed: those with a hit (about 2.2% of all), similar ones and a draw of the others.

`O=C1NC(=S)S/C1=C1\Sc2ccccc2N1CCCS(=O)(=O)O` gave Runt-CBFb FRET 88.1*, 14-3-3 Bad inh 10.5, RanGTP-Impb inh 26.6*, Tb hexokinase 0.3, Hck Nef HTS 2.3, Runt-SMMHC FRET 122.7*, RUNX1 CBFb TR 26.6 and YIC counter 14.9*.
`O=c1oc2c3c4c(cc2c(C(F)(F)F)c1CCN1CCOCC1)CCCN4CCC3` gave Runt-CBFb FRET -231.6, 14-3-3 Bad inh -16.8, RanGTP-Impb inh -168.9, Tb hexokinase -12.9, Hck Nef HTS -7.8 and Runt-SMMHC FRET -132.3.
Screening CCOC(=O)CNc1c(-c2ccc(F)cc2)nc2cnccn12 returned Runt-CBFb FRET 24.7, RanGTP-Impb inh 8.1, Tb hexokinase -11.0, Hck Nef HTS -13.6 and Runt-SMMHC FRET 56.2.
`COc1cc(/C=N/n2cnc3c(sc4nc(C)cc(C)c43)c2=O)ccc1O` gave Runt-CBFb FRET -1.4, 14-3-3 Bad inh 44.0, RanGTP-Impb inh 25.7, Tb hexokinase -14.1, Hck Nef HTS 40.4 and Runt-SMMHC FRET -2.1.
Screening COc1ccc(NC(=O)CN2C(=O)CSC(C)C2=O)cc1 (stereo not given) returned Runt-CBFb FRET -1.7, 14-3-3 Bad inh -5.8, RanGTP-Impb inh -1.8, Tb hexokinase 2.8, Hck Nef HTS 16.3 and Runt-SMMHC FRET -1.9.
For Cc1ccc(C(=O)n2nnc3ccccc32)cc1[N+](=O)[O-] the results were Runt-CBFb FRET 88.9*, 14-3-3 Bad inh 10.5, RanGTP-Impb inh -8.1, Tb hexokinase 0.7, Hck Nef HTS 3.3, Runt-SMMHC FRET -2.0 and RUNX1 CBFb TR -8.3.
Cc1c(O)ccc2c3c(c(=O)oc12)CCC(C)C3 (stereo not given) was read as Runt-CBFb FRET 66.1*, 14-3-3 Bad inh -7.0, RanGTP-Impb inh 37.2*, Tb hexokinase -13.0, Hck Nef HTS 28.1, Runt-SMMHC FRET 118.0*, RUNX1 CBFb TR 19.7 and YIC counter 14*.
For COc1ccc(-c2c(C)c3ccc(OCC(C)=O)cc3oc2=O)cc1 the results were Runt-CBFb FRET -2.0, 14-3-3 Bad inh 5.9, RanGTP-Impb inh -1.4, Tb hexokinase -35.3, Hck Nef HTS 6.8 and Runt-SMMHC FRET 0.3.
`Cc1cc(C)c2nc(-c3ccccn3)cc(C(=O)Nc3ccc(S(=O)(=O)Nc4cc(C)on4)cc3)c2c1` gave Runt-CBFb FRET -5.1, 14-3-3 Bad inh -2.0, RanGTP-Impb inh -0.7, Tb hexokinase -1.6, Hck Nef HTS 2.4 and Runt-SMMHC FRET -25.2.
Screening CC(=O)C(C(C)=O)c1c(Cl)c(O)c(O)c2c(C(=O)c3ccccc3)coc12 returned Runt-CBFb FRET 45.4, 14-3-3 Bad inh 12.1, RanGTP-Impb inh 1.6, Tb hexokinase 7.5, Hck Nef HTS 2.1 and Runt-SMMHC FRET 40.8.
Screening COc1cccc(CNC(=O)c2cccc(S(=O)(=O)N3CCN(C)CC3)c2)c1 returned RanGTP-Impb inh 5.0.
For CCN(CC)Cc1c(O)c(Cl)cc2c(C)c(C)c(=O)oc12 the results were Runt-CBFb FRET 83.0*, 14-3-3 Bad inh -15.2, RanGTP-Impb inh 20.3*, Tb hexokinase -22.5, Hck Nef HTS 77.3*, Runt-SMMHC FRET 90.7*, RUNX1 CBFb TR -202.4 and YIC counter 30*.
COc1ccccc1N1C(=O)C=C(Sc2nc(C)cc(C)n2)C1=O was read as Runt-CBFb FRET 59.7*, 14-3-3 Bad inh 10.5, RanGTP-Impb inh -2.9, Tb hexokinase 2.1, Hck Nef HTS -172.3, Runt-SMMHC FRET 68.5* and RUNX1 CBFb TR 36.8.
